# Screens: PubChem BioAssay, Sanford-Burnham Center for Chemical Genomics
# PMI act satM6P: activators of human phosphomannose isomerase at near-saturating mannose 6-phosphate; P34949; coupled PMI enzyme assay, resazurin fluorescence, 20 min; active compounds read high; 1 = untreated enzyme, 0 = substrate-free blank; activation factor at 20 µM; 190,000 tested, 0.34% active;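 active means activation factor of 2 or more at 20 µM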
# Target sequence (P34949 whole entry, looked up): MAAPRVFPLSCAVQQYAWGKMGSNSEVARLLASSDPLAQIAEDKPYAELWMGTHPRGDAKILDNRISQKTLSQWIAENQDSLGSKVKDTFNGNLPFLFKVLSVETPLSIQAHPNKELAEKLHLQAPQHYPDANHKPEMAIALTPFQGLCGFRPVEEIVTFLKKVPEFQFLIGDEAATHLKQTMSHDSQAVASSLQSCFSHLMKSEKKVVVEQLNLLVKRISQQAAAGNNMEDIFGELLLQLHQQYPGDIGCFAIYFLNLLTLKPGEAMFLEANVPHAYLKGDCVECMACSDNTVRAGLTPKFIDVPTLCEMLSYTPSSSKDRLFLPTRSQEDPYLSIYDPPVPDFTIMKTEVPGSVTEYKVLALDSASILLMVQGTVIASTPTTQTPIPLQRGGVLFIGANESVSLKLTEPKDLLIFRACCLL
#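 Test system: human phosphomannose isomerase with PGI, G6PDH, diaphorase coupling enzymes; amount: 15 ng/mL PMI; incubation: enzyme reaction with compound 20 min at room temperature; technique: resorufin fluorescence (Ex 544/Em 590 nm) from resazurin via diaphorase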
# Diaphorase act: diaphorase activation or chemical reduction counter-screen | Diaphorase/resazurin coupled assay, resorufin fluorescence, 16 min; active compounds read high; 1 = vehicle wells, 0 = NADH-free wells | activation factor at 20 µM | 190,000 tested, 0.005% active | AID 1229;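 active means diaphorase activity raised at least twofold by the compound at 20 µM; inactive means activation factor below 2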
#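 Test system: Clostridium kluyveri diaphorase, purified enzyme. Buffer or medium: 50 mM HEPES pH 7.4 buffer plus MgCl2 and Tween 20. Also added: 0.114 mM NADH and 0.1 mM resazurin, final amounts. Dosing: compound 20 µM once, DMSO 1%. Schedule: 16 min enzyme reaction, ambient temperature. Detection: fluorescence of resorufin, 544 nm excitation, 590 nm emission.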
# Diaph inh CS: diaphorase inhibition or chemical oxidation counter-screen; diaphorase resazurin-to-resorufin fluorescence, NADH, 16 min; bacterial (C. kluyveri) enzyme, not human; inhibition, % at 20 µM; 190,000 tested, 0.69% active; AID 1217;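 active means primary screen inhibition at 20 µM above a set limit, cut at about 50% in these data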;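 further: plate controls were DMSO with full reaction for no effect and wells lacking NADH for full effect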
#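 Test system: bacterial diaphorase enzyme (C. kluyveri); Quantity: 0.14 U/mL diaphorase, enzyme working solution; Times: reaction incubation of 16 min at room temperature; Measured by: fluorescence of resorufin formed from resazurin, Ex 544/Em 590 nm; Benchmarks: positive control minus NADH, DMSO neutral control.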
# PMI activator: increases human mannose-6-phosphate isomerase activity; purified human PMI, coupled resazurin fluorescence, 20 min; active compounds read high; 1 = vehicle control, 0 substrate-free wells; activation factor at 20 µM; 190,000 tested, 0.005% active; AID 1214;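 active means activation factor of 2 or more at 20 µM, relative to plate controls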
# G6PDH CS: counter-screen for G6PDH assay hits: L. mesenteroides G6PDH inhibition. Purified L. mesenteroides G6PDH, diaphorase/resazurin coupled fluorescence, 45 min. inhibition, % at 5 µM. 200,000 tested, 0.12% active. AID 1020; in the data active means inhibition above about 50%
# Starred values were filed as active, the others as inactive; . = no result shown. Only some compounds are listed: those with a hit (about 1.1% of all), similar ones and a draw of the others.
SMILES,PMI act satM6P,Diaphorase act,Diaph inh CS,PMI activator,G6PDH CS
NC(=S)N/N=C/c1ccccc1,1,0.8,19,0.9,0
Cc1noc(/C=C/c2cccs2)c1S(=O)(=O)N1CCC(C(=O)NCCCN2CCCC(C)C2)CC1 (stereo unspecified),1.1,1,-2,1,3
C/C(=N\N=C\c1ccc(N(C)C)cc1)c1cccc([N+](=O)[O-])c1,2.3*,0.9,12,1.6,-18
O=C(Nc1nc2ccccc2[nH]1)c1ccc(F)cc1,0.9,0.9,13,1,6
CS/C(=N\S(=O)(=O)c1cccs1)NC(=O)CSc1nc2ccccc2s1,2.4*,0.9,10,1.7,-1
O=C(COc1cccc(F)c1)Nc1ccc2[nH]c(=O)[nH]c2c1,0.8,0.4,55*,0.9,10
O=C1C(N2CCOCC2)=C(n2nnc3ccccc32)C(=O)c2ccccc21,1.4,0.7,25,1.2,61*
Cc1cc(C)cc(NC(=O)CSc2nc(N)c(NC(=O)c3cccs3)c(=O)[nH]2)c1,0.9,0.8,18,0.9,13
O=C(O)C1CC=CCC1C(=O)NNc1ccccc1 (stereo unspecified),2.7*,0.9,5,1.9,6
CCOC(=O)C1=C(Cc2ccc(F)cc2)C(=O)c2ccccc2C1=O,1.4,0.7,25,1.2,62*
NN/C(=C\[N+](=O)[O-])Nc1ccc(Cl)cc1,2*,0.8,16,1.5,3
CCOC(=O)c1cc2c(=O)n3ccccc3nc2n(Cc2ccco2)c1=NC(=O)c1ccccc1OC,1,0.2,80*,1.2,-1
O=C(CCc1ccc(O)c(O)c1)NNC(=S)Nc1ccc(Br)cc1Cl,1,0.7,33,0.7,18
CCOC(=O)c1c(C)oc2c1c(C=NCC1CCCO1)c(O)c1ccccc12 (stereo unspecified),0.5,0.3,75*,0.4,50*
O=C(Nc1nnc(C2CC2)s1)c1cc([N+](=O)[O-])ccc1N1CCCCC1,1,0.8,18,1,-5
CC(=C/c1ccccc1)/C=N/n1c(-c2ccncc2)n[nH]c1=S,0.7,0.3,66*,0.7,9
CC(C)NC(=O)COc1nncc2ccccc12,0.9,0.8,17,0.8,13
O=C(NCCCO)c1ccc2nc(-c3ccco3)c(-c3ccco3)nc2c1,1.1,0.6,43,1.4,33
O=S(=O)(Nc1ccc2c(c1)nc1n2CCN(Cc2ccccc2)C1)c1ccc(F)cc1,2.1*,0.8,24,1.6,10
O=C(O)c1ccc(-c2ncc[nH]2)cc1,1.2,1.1,-11,1.3,-3
CN(C)c1ccc(/C=C/c2ccc3c4ccccc4ccc3[n+]2-c2ccccc2)cc1,0.9,0.3,68*,1.1,-13
CC(=O)Oc1c(C)cc(O)c2ccccc12,0.8,0.7,33,0.7,51*
O=S(=O)(NCc1ccco1)c1ccc(Cl)nc1,1,1,-1,1,6
CN(Cc1c(O)ccc2c1oc(=O)c1ccccc12)C1CCCCC1,-0.1,0.1,94*,-0.1,8
COc1ccc(NC(=O)N/C=C/c2ccco2)cc1,2.2*,1.1,-13,1.8,14
SMILES,PMI act satM6P,Diaphorase act,Diaph inh CS,PMI activator,G6PDH CS
O=C1C(=O)N(c2cccc(Cl)c2)C(c2ccccc2[N+](=O)[O-])/C1=C(\O)c1ccccc1 (stereo unspecified),1.5,0.9,15,1,1
Cc1csc(SCC(=O)c2cc(C)n(Cc3cccs3)c2C)n1,1,0.9,13,1,1
O=C1c2ccccc2C(=O)c2c1cccc2N1CCOCC1,0.8,0.9,14,0.9,9
COc1cc(/C=C2/SC(=S)NC2=O)ccc1OS(=O)(=O)c1ccc(C)cc1,0.8,0.5,50*,0.6,-5
Cc1ccccc1N/N=C/c1ccc(C#N)cc1,2.4*,0.8,23,1.6,-10
Cc1ccc(C(=O)NC(=S)Nc2c(C)ccc3nsnc23)cc1,0.7,0.8,17,0.7,-3
CC(C)c1ccc(/C=N/Nc2cc(N3CCOCC3)nc(N3CCOCC3)n2)cc1,0.3,0.4,63*,0.2,24
O=C(NNc1cccc(Cl)c1)c1cccnc1Cl,2*,1,3,1.7,-3
O=C(CN1CCCc2ccccc21)NC(=O)NC1CCCCC1,1,1.1,-10,1.1,1
Cc1ccc(C(=O)NC(=S)NNC(=O)CCN2CCOCC2)cc1,0.5,0.3,67*,0.6,-7
Cc1cccc(NC(=O)C(CC(C)C)NC(=O)C2CCC(C)CC2)n1 (stereo unspecified),1.1,1,5,1,6
O=C(O)c1cc(Cl)c2c(c1)[C@@H]1C=CC[C@@H]1[C@H](c1ccc(S(=O)(=O)N3CCOCC3)cc1)N2,1.7,0.7,34,1.4,10
O=C(NCC1CCCO1)c1csc(Nc2cccc3ccccc23)n1 (stereo unspecified),.,.,.,.,12
CCn1c(N)nc2c1c(=O)n(C)c(=O)n2C,1,1.1,-7,0.9,20
CCOc1ccc(NC(=O)CN2CCN(CC(=O)c3ccc(OCC)cc3)CC2)cc1,2*,1,-2,1.6,-12
Cc1nn(-c2ccccc2)c(C)c1/C=N/n1c(-c2ccncc2)n[nH]c1=S,0.9,0.2,80*,0.9,1
CC(C)(C)c1ccc(S(=O)(=O)N2CCC(CO)(CC3CCCCO3)CC2)cc1 (stereo unspecified),0.9,0.7,26,1,11
COc1ccc(N2CC(C(=O)N/N=C/c3ccccc3)CC2=O)cc1 (stereo unspecified),1,0.9,10,0.9,5
c1ccc2sc(N3CCN(Cc4nnnn4CC4CCCO4)CC3)nc2c1 (stereo unspecified),1.1,1,2,1.1,2
CCC(=O)c1ccc2ncccc2c1,1.1,0.9,6,1.1,8
COc1ccc2o/c(=N/NC(=O)c3cccs3)c(C(N)=O)cc2c1,0.8,0.8,19,1,9
Cc1cc(C)n(-c2nnc(N3CCN(c4ccc(F)cc4)CC3)nn2)n1,0.4,0.5,53*,0.1,2
COc1cc(CN(C)Cc2ccccc2)cc(OC)c1O,0.6,0.8,25,0.7,51*
C=CCc1cccc2cc(C(=O)Nc3ccc(S(=O)(=O)Nc4nnc(CC)s4)cc3)c(=O)oc12,1.1,0.5,52*,1,-22
Cc1ccc(C(C)C)c(OCC(=O)NNC(=O)C(C(C)C)N2C(=O)c3ccccc3C2=O)c1 (stereo unspecified),0.9,0.7,27,0.8,5
